Results: paper PMC7717682 (Journal of Enzyme Inhibition and Medicinal Chemistry, 2020)
Where two headings read alike, the source gives them in different places.

Assays:
[1] = molecular target: T1, Escherichia coli GUS (EcGUS) (Escherichia coli, UniProt P05804); assay: EcGUS inhibition assay; type: biochemical; conditions: for percentage inhibition rate of EcGUS: compounds at 100 μM, pNPG as substrate; for inhibition at 100 µM: read-out: percentage inhibition rate of EcGUS
[2] = molecular target: T1, Escherichia coli GUS (EcGUS); assay: Inhibition kinetics; type: biochemical; conditions: pNPG as substrate; for type of inhibition of EcGUS: Lineweaver-Burk plot
How it was run: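 Recombinant EcGUS was expressed in E. coli BL21(DE3) carrying pET28a-EcGUS. The enzyme hydrolysed pNPG, and activity was read as para-nitrophenyl released. Test compound stocks were 10 mM in DMSO. pNPG and inhibitor concentrations were varied. Inhibition type came from where the regression lines intercept on Lineweaver-Burk plots, and Ki was then calculated. Runs were in triplicate, repeated twice, reported as mean ± SD.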

[3] = read-out: IC50 against EcGUS, pNPG 250 µM, PBS pH 7.4, 37 °C, 30 min

T1 sequence (P05804 whole entry): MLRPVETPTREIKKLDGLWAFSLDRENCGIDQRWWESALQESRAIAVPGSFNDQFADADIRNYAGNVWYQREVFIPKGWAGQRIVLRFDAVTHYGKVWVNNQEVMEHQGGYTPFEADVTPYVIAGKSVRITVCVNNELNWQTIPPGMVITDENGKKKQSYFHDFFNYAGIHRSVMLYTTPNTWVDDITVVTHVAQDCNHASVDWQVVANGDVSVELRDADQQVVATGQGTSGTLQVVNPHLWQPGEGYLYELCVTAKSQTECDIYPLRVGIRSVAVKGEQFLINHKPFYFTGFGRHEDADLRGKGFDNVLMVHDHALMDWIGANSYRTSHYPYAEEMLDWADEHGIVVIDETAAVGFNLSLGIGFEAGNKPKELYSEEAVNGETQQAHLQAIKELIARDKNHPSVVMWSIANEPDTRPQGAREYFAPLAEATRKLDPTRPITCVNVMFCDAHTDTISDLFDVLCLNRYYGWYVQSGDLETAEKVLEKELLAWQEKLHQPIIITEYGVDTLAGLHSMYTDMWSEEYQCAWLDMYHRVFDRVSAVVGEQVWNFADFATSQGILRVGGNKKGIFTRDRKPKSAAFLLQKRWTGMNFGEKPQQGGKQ

| Compound | percentage inhibition rate of EcGUS [1] [%] | IC50 [1, 3] [µM] | type of inhibition of EcGUS [2] | Ki ([2]; read-out: Ki (inhibition constant) against EcGUS) [µM] | IC50 [1] [µM] | inhibition at 100 µM [1] [%] |
| --- | --- | --- | --- | --- | --- | --- |
| CCOC(=O)/C=C/c1ccc(O)c(O)c1 [CAEE, caffeic acid ethyl ester] | 97.1 ± 0.2 | 7 | competitive | 2.7 | – | – |
| O=C(O)[C@@H](O)[C@H]1OC(=O)[C@H](O)[C@H]1O [DSL, D-glucaric acid-1,4-lactone, reference compound] | 48.7 ± 1.2 | 67.1 | – | – | – | – |
| C[C@@H]1O[C@@H](O[C@@H]2[C@@H](O)[C@H](OCCc3ccc(O)c(O)c3)O[C@H](CO)[C@H]2OC(=O)/C=C/c2ccc(O)c(O)c2)[C@H](O)[C@H](O)[C@H]1O [acteoside] | – | – | mixed-type | – | 3.2 | 88 ± 2.2 |
| COc1ccc(CCO[C@@H]2O[C@H](CO[C@@H]3OC[C@H](O)[C@H](O)[C@H]3O)[C@@H](OC(=O)/C=C/c3ccc(O)c(OC)c3)[C@H](O[C@@H]3O[C@@H](C)[C@H](O)[C@@H](O)[C@H]3O)[C@H]2O)cc1O [angoroside C] | – | > 100 | – | – | – | – |
| C[C@@H]1O[C@@H](OC[C@H]2O[C@@H](OCCc3ccc(O)c(O)c3)[C@H](OC(=O)/C=C/c3ccc(O)c(O)c3)[C@@H](O)[C@@H]2O)[C@H](O)[C@H](O)[C@H]1O [forsythoside H] | – | 22.2 | – | – | – | – |
| C[C@@H]1O[C@@H](O[C@@H]2[C@@H](O)[C@H](OCCc3ccc(O)c(O)c3)O[C@H](COC(=O)/C=C/c3ccc(O)c(O)c3)[C@H]2O)[C@H](O)[C@H](O)[C@H]1O [isoacteoside] | – | – | mixed-type | – | 8.8 | 77 |
| C[C@@H]1O[C@@H](OC[C@H]2O[C@@H](OCCc3ccc(O)c(O)c3)[C@H](O)[C@@H](OC(=O)/C=C/c3ccc(O)c(O)c3)[C@@H]2O)[C@H](O)[C@H](O)[C@H]1O [isoforsythiaside] | – | 7.6 | mixed-type | – | – | – |
| COc1ccc(CCO[C@@H]2O[C@H](CO)[C@@H](OC(=O)/C=C/c3ccc(O)c(OC)c3)[C@H](O[C@@H]3O[C@@H](C)[C@H](O)[C@@H](O)[C@H]3O)[C@H]2O)cc1O [martynoside] | – | 14.3 | mixed-type | – | – | – |
| acetylacteoside | – | – | mixed-type | – | – | – |
